SMILES strings stand for the structures.

Data set [1] concerns the target T1, Nuclear receptor subfamily 1 group I member 3 (Mus musculus, UniProt O35627).
T1 sequence (O35627 whole entry): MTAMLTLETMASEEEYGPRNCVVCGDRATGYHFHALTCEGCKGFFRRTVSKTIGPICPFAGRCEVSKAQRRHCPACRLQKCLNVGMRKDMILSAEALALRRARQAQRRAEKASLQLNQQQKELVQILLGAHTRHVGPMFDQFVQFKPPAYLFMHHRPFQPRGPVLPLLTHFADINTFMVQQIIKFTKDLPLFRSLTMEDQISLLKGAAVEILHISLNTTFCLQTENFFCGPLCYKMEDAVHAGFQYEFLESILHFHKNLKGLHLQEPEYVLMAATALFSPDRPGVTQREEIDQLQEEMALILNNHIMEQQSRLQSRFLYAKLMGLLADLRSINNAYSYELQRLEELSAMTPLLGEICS
Nature of the data set: Activation of wild type mouse CAR expressed in HEK293 cells at 10 uM by mammalian one-hybrid assay. The following applies: hek293, 10 µM.

The target in data set [2] is T2, Nuclear receptor subfamily 1 group I member 3 (Mus musculus, UniProt O35627, L212A). Nature of the data set: Effect on nuclear co-repressor receptor binding to mouse CAR L212A mutant […] at 10 uM by yeast two-hybrid assay. Format: cell-based. The following applies: read-out: Activity. The method in brief:
(§1)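 Yeast two-hybrid: yeast expressing wild-type or mutant mouse CAR LBD plus SRC-1 or NCoR, selected on SD medium lacking Leu and Trp. Pooled colonies treated with DMSO or test chemical for 3.5 h. β-Galactosidase normalized to cell density. SRC-1 reference: wild-type + DMSO = 100. NCoR reference: 10 µM androstenol = 100. Mean ± SD, two independent determinations, each in triplicate.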

Data set [3] deals with T3, Nuclear receptor subfamily 1 group I member 3 (Mus musculus, UniProt O35627, L353A). The data set can be described thus: Enhancement of nuclear co-repressor receptor binding to mouse CAR L353A mutant […] at 10 uM by yeast two-hybrid assay. It counts as cell-based. The method in brief: as §1
T3 sequence (O35627 whole entry L353A): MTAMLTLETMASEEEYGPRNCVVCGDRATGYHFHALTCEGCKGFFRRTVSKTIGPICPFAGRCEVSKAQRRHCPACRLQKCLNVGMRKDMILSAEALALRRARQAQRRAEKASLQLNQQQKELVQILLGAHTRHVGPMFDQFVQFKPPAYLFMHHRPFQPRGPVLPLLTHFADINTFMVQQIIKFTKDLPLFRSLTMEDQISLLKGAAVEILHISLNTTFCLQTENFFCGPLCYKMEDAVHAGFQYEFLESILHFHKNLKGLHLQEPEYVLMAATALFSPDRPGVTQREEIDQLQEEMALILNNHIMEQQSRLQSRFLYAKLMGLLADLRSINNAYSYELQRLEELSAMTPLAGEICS
Data set [4] has as its target T4, Nuclear receptor subfamily 1 group I member 3 (Mus musculus, UniProt O35627, F171L). The data set can be described thus: Enhancement of nuclear co-repressor receptor binding to mouse CAR F171L mutant […] at 10 uM by yeast two-hybrid assay. It counts as cell-based. The method in brief: as §1
Data set [5] has as its target T4, Nuclear receptor subfamily 1 group I member 3. To be noted: HEK293, mouse.
The target in data set [6] is Nuclear receptor subfamily 1 group I member 3 (Mus musculus, UniProt O35627, Y336A). The following applies: HEK293, mouse.
Chain of Nuclear receptor subfamily 1 group I member 3 (Mus musculus, UniProt O35627, Y336A) (O35627 whole entry Y336A): as the sequence (O35627 whole entry L353A) above, with Y336A, A353L counted along it
In data set [7] the target is T5, Nuclear receptor subfamily 1 group I member 3 (Mus musculus, UniProt O35627, S251L). The data set can be described thus: Activation of mouse CAR S251L mutant expressed in HEK293 cells at 10 uM by mammalian one-hybrid assay. To be noted: hek293, 10 µM. Format: cell-based. The method in brief:
(§2)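 GAL4 DBD fused to mouse CAR LBD (residues 118-358), wild type or point mutant, cotransfected with UASx4-tk-luc reporter and pCMVβ into HEK293 cells. Cells cultured with DMSO (0.1% v/v) or compound (final 1, 2 or 10 µM). Lysed 24 h post-transfection. Luciferase normalized to β-galactosidase, expressed relative to empty GAL4 vector (=1.0). Mean ± SD, three independent experiments.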

Data set [8] concerns the target T3, Nuclear receptor subfamily 1 group I member 3. The data set can be described thus: Effect on steroid receptor coactivator 1 binding to mouse CAR L353A mutant […] at 2 uM by yeast two-hybrid assay. It counts as cell-based. To be noted: read-out: Activity. Summed up:
as §1

The target in data set [9] is Nuclear receptor subfamily 1 group I member 3 (Mus musculus, UniProt O35627, F171A). Nature of the data set: Effect on steroid receptor co-activator 1 binding to mouse CAR F171A mutant […] at 2 uM by yeast two-hybrid assay. It counts as cell-based. To be noted: read-out: Activity. Summed up: as §1
Chain of Nuclear receptor subfamily 1 group I member 3 (Mus musculus, UniProt O35627, F171A) (O35627 whole entry F171A, the tested form may be a part): as the sequence (O35627 whole entry L353A) above, with F171A, A353L counted along it
Data set [10] has as its target T4, Nuclear receptor subfamily 1 group I member 3. Nature of the data set: Decrease in mouse CAR F171L mutant activation expressed in HEK293 cells at 2 uM by mammalian one-hybrid assay. The following applies: read-out: Activity. It counts as cell-based. The method in brief: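 GAL4-DBD fused to mouse CAR LBD (residues 118-358), wild-type or point mutant, cotransfected with UASx4-tk-luc reporter and pCMVβ into HEK293 cells. Cells were exposed to final 1 µM, 2 µM or 10 µM test chemical, or 0.1% v/v DMSO, for 24 h after transfection. Luciferase was normalized to β-galactosidase and set against empty GAL4 vector (=1.0). Mean ± standard deviation, three independent experiments.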

For data set [11], the target named is T6, Nuclear receptor subfamily 1 group I member 3 (Mus musculus, UniProt O35627, H213A). The data set can be described thus: Effect on steroid receptor co-activator 1 binding to mouse CAR H213A mutant […] at 2 uM by yeast two-hybrid assay. It counts as cell-based. To be noted: read-out: Activity. Summed up:
as §1

Data set [12] addresses T5, Nuclear receptor subfamily 1 group I member 3. The data set can be described thus: Decrease in steroid receptor coactivator 1 binding to mouse CAR S251L mutant […] at 2 uM by yeast two-hybrid assay. It counts as cell-based. The following applies: read-out: Activity. Summed up:
as §1

In data set [13] the target is Nuclear receptor subfamily 1 group I member 3 (Mus musculus, UniProt O35627, I252L). The data set can be described thus: Enhancement of steroid receptor coactivator 1 binding to mouse CAR I252L mutant […] at 2 uM by yeast two-hybrid assay. Format: cell-based. Summed up:
as §1

The target of data set [14] is Nuclear receptor subfamily 1 group I member 3 (Mus musculus, UniProt O35627, L253F). Nature of the data set: Decrease in steroid receptor coactivator 1 binding to mouse CAR L253F mutant […] at 2 uM by yeast two-hybrid assay. It counts as cell-based. To be noted: read-out: Activity. The method in brief: as §1
Chain of Nuclear receptor subfamily 1 group I member 3 (Mus musculus, UniProt O35627, L253F) (O35627 whole entry L253F): as the sequence (O35627 whole entry L353A) above, with L253F, A353L counted along it
The target in data set [15] is T6, Nuclear receptor subfamily 1 group I member 3. Nature of the data set: Enhancement of nuclear co-repressor receptor binding to mouse CAR H213A mutant […] at 2 uM by yeast two-hybrid assay. It counts as cell-based. The method in brief: as §1
Data set [16] has as its target T7, Nuclear receptor subfamily 1 group I member 3 (Mus musculus, UniProt O35627, T350A). Nature of the data set: Decrease in nuclear co-repressor receptor binding to mouse CAR T350A mutant […] at 2 uM by yeast two-hybrid assay. Format: cell-based. The following applies: read-out: Activity. The method in brief:
as §1

Data set [17] has as its target Nuclear receptor subfamily 1 group I member 3 (Mus musculus, UniProt O35627, T350M). The data set can be described thus: Effect on nuclear co-repressor receptor binding to mouse CAR T350M mutant […] at 1 uM by yeast two-hybrid assay. Format: cell-based. The following applies: read-out: Activity. The method in brief: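 Yeast expressing wild-type or mutant mouse CAR LBD plus NCoR, selected on SD plates lacking leucine and tryptophan. Pooled colonies treated with DMSO or compound for 3.5 h. β-Galactosidase activity normalized to cell density. Reference is 10 µM androstenol (=100). Mean ± SD of two independent determinations, each in triplicate.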

The target in data set [18] is T7, Nuclear receptor subfamily 1 group I member 3. The data set can be described thus: Decrease in mouse CAR T350A mutant activation expressed in HEK293 cells at 1 uM by mammalian one-hybrid assay. It counts as cell-based. To be noted: read-out: Activity. Summed up: as §2
For data set [19], the target named is T2, Nuclear receptor subfamily 1 group I member 3. The data set can be described thus: Effect on steroid receptor co-activator 1 binding to mouse CAR L212A mutant […] at 1 uM by yeast two-hybrid assay. It counts as cell-based. To be noted: read-out: Activity. The method in brief:
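Yeast expressing wild-type or mutant mouse CAR LBD plus SRC-1, selected on SD plates lacking leucine and tryptophan. Pooled colonies treated with DMSO or compound for 3.5 h. β-Galactosidase activity normalized to cell density. Reference is wild-type CAR + SRC-1 with DMSO (=100). Mean ± SD of two independent determinations, each in triplicate.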

T4 sequence (O35627 whole entry F171L): as the sequence (O35627 whole entry L353A) above, with F171L, A353L counted along it
T6 sequence (O35627 whole entry H213A): as the sequence (O35627 whole entry L353A) above, with H213A, A353L counted along it
T2 sequence (O35627 whole entry L212A, the tested form may be a part): as the sequence (O35627 whole entry L353A) above, with L212A, A353L counted along it
T5 sequence (O35627 whole entry S251L, the tested form may be a part): as the sequence (O35627 whole entry L353A) above, with S251L, A353L counted along it
T7 sequence (O35627 whole entry T350A): as the sequence (O35627 whole entry L353A) above, with T350A, A353L counted along it
Chain of Nuclear receptor subfamily 1 group I member 3 (Mus musculus, UniProt O35627, T350M) (O35627 whole entry T350M, the tested form may be a part): as the sequence (O35627 whole entry L353A) above, with T350M, A353L counted along it
Chain of Nuclear receptor subfamily 1 group I member 3 (Mus musculus, UniProt O35627, I252L) (O35627 whole entry I252L): as the sequence (O35627 whole entry L353A) above, with I252L, A353L counted along it

In the case of `COc1ccc(C(=O)CCCc2ccccc2)cc1`, the Activity in data set [1] was 40%; in data set [3], “>= 50%”; in [4], “>= 50%”. The activity at 10 µM in data set [2] was less than 50%.

On to `COc1ccc(C(c2ccc(OC)cc2)C(Cl)(Cl)Cl)cc1` [METHOXYCHLOR], for which the activity at 10 µM in data set [5] is less than 50%.

`C[C@]12CC[C@@H](O)C[C@@H]1CC[C@@H]1[C@@H]2CC[C@]2(C)C=CC[C@@H]12` [ANDROSTENOL] showed an activity at 10 µM in [6] of less than 50%. In addition, in data set [7], the Activity was less than 50%.

As to `Clc1ccccc1C(c1ccccc1)(c1ccccc1)n1ccnc1` [CLOTRIMAZOLE], the activity at 2 µM in [8], in data set [9] and in data set [11] was less than 50% each time. The inhibition at 2 µM in data set [10] was 50%; in data set [12], no less than 50%; in [14] it was no less than 50%; in [16] it was no less than 50%. The Activity entry is “>= 50%” in data set [13] and greater than 150% in data set [15].

Take `Clc1cnc(Oc2ccc(Oc3ncc(Cl)cc3Cl)cc2)c(Cl)c1`: the activity at 1 µM in data set [17] and in data set [19] was less than 50% each time. Further, the inhibition at 1 µM in data set [18] is less than 50%.

For the origin of these results see ChEMBL document CHEMBL1152300, “Ligand specificity of constitutive androstane receptor as probed by induced-fit docking and mutagenesis” (J Med Chem, 2008).
